System: Fibroblast
Experiment: Multiplex assay against human fibroblast
Assay type: toxicity, cell-based
Method in brief: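 At seeding, live cells were stained with Hoechst33342, BioTracker Green Microtubule Cytoskeleton Dye, MitoTracker Red and Annexin V Alexa Fluor 680. After compound addition they were imaged on a CQ1 microscope at 37°C and 5% CO2, and CellPathfinder machine-learning gating sorted them into Hoechst high-intensity objects or normal cells, with normal cells further split into healthy, pyknosed or fragmented nuclei and pyknosed cells into mitotic or apoptotic. Tubulin, mitochondrial-mass and membrane-permeability phenotypes are given as per cents of cells with healthy nuclei.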

[1] = 12 h, 1 µM, compound concentration 1 uM, replicate 1
[2] = 12 h, 1 µM, compound concentration 1 uM, replicate 2
[3] = 12 h, 10 µM, compound concentration 10 uM, replicate 1
[4] = 12 h, 10 µM, compound concentration 10 uM, replicate 2
[5] = 24 h, 1 µM, compound concentration 1 uM, replicate 1
[6] = 24 h, 1 µM, compound concentration 1 uM, replicate 2
[7] = 24 h, 10 µM, compound concentration 10 uM, replicate 1
[8] = 24 h, 10 µM, compound concentration 10 uM, replicate 2
[9] = 48 h, 1 µM, compound concentration 1 uM, replicate 1
[10] = 48 h, 1 µM, compound concentration 1 uM, replicate 2
[11] = 48 h, 10 µM, compound concentration 10 uM, replicate 1
[12] = 48 h, 10 µM, compound concentration 10 uM, replicate 2

Cl.N#Cc1ccc2[nH]cc(CCCCN3CCN(c4ccc5oc(C(N)=O)cc5c4)CC3)c2c1 [VILAZODONE HYDROCHLORIDE]
Population Apoptotic (%) [1]: 75% | Population Fragmented Nuclei (%) [1]: 38% | Population Healthy Nuclei (%) [1]: 22% | Population Hoechst High Intensity Objects (%) [1]: 19% | Population Membrane Permeable-Phenotype (%) [1]: 28% | Population Mitochondria Different-Phenotype (%) [1]: 9% | Population Mitotic Cells (%) [1]: 25% | Population Normal (%) [1]: 80% | Population Pyknosed Nuclei (%) [1]: 38% | Population Tubulin-Different-Phenotype (%) [1]: 47% | Total Cell Count [1]: 116 | Population Apoptotic (%) [2]: 27% | Population Fragmented Nuclei (%) [2]: 14% | Population Healthy Nuclei (%) [2]: 70% | Population Hoechst High Intensity Objects (%) [2]: 2% | Population Membrane Permeable-Phenotype (%) [2]: 6% | Population Mitochondria Different-Phenotype (%) [2]: 30% | Population Mitotic Cells (%) [2]: 72% | Population Normal (%) [2]: 97% | Population Pyknosed Nuclei (%) [2]: 15% | Population Tubulin-Different-Phenotype (%) [2]: 18% | Total Cell Count [2]: 50 | Population Apoptotic (%) [3]: 69% | Population Fragmented Nuclei (%) [3]: 19% | Population Healthy Nuclei (%) [3]: 18% | Population Hoechst High Intensity Objects (%) [3]: 35% | Population Membrane Permeable-Phenotype (%) [3]: 17% | Population Mitochondria Different-Phenotype (%) [3]: 21% | Population Mitotic Cells (%) [3]: 30% | Population Normal (%) [3]: 64% | Population Pyknosed Nuclei (%) [3]: 62% | Population Tubulin-Different-Phenotype (%) [3]: 52% | Total Cell Count [3]: 197 | Population Apoptotic (%) [4]: 67% | Population Fragmented Nuclei (%) [4]: 20% | Population Healthy Nuclei (%) [4]: 14% | Population Hoechst High Intensity Objects (%) [4]: 10% | Population Membrane Permeable-Phenotype (%) [4]: 38% | Population Mitochondria Different-Phenotype (%) [4]: 46% | Population Mitotic Cells (%) [4]: 32% | Population Normal (%) [4]: 89% | Population Pyknosed Nuclei (%) [4]: 64% | Population Tubulin-Different-Phenotype (%) [4]: 92% | Total Cell Count [4]: 72 | Population Apoptotic (%) [5]: 63% | Population Fragmented Nuclei (%) [5]: 32% | Population Healthy Nuclei (%) [5]: 42% | Population Hoechst High Intensity Objects (%) [5]: 25% | Population Membrane Permeable-Phenotype (%) [5]: 21% | Population Mitochondria Different-Phenotype (%) [5]: 8% | Population Mitotic Cells (%) [5]: 36% | Population Normal (%) [5]: 74% | Population Pyknosed Nuclei (%) [5]: 25% | Population Tubulin-Different-Phenotype (%) [5]: 51% | Total Cell Count [5]: 118 | Population Apoptotic (%) [6]: 60% | Population Fragmented Nuclei (%) [6]: 15% | Population Healthy Nuclei (%) [6]: 78% | Population Hoechst High Intensity Objects (%) [6]: 1% | Population Membrane Permeable-Phenotype (%) [6]: 3% | Population Mitochondria Different-Phenotype (%) [6]: 19% | Population Mitotic Cells (%) [6]: 40% | Population Normal (%) [6]: 98% | Population Pyknosed Nuclei (%) [6]: 6% | Population Tubulin-Different-Phenotype (%) [6]: 18% | Total Cell Count [6]: 54 | Population Apoptotic (%) [7]: 66% | Population Fragmented Nuclei (%) [7]: 22% | Population Healthy Nuclei (%) [7]: 23% | Population Hoechst High Intensity Objects (%) [7]: 35% | Population Membrane Permeable-Phenotype (%) [7]: 50% | Population Mitochondria Different-Phenotype (%) [7]: 20% | Population Mitotic Cells (%) [7]: 33% | Population Normal (%) [7]: 64% | Population Pyknosed Nuclei (%) [7]: 53% | Population Tubulin-Different-Phenotype (%) [7]: 50% | Total Cell Count [7]: 197 | Population Apoptotic (%) [8]: 75% | Population Fragmented Nuclei (%) [8]: 31% | Population Healthy Nuclei (%) [8]: 9% | Population Hoechst High Intensity Objects (%) [8]: 18% | Population Membrane Permeable-Phenotype (%) [8]: 30% | Population Mitochondria Different-Phenotype (%) [8]: 90% | Population Mitotic Cells (%) [8]: 24% | Population Normal (%) [8]: 81% | Population Pyknosed Nuclei (%) [8]: 59% | Population Tubulin-Different-Phenotype (%) [8]: 90% | Total Cell Count [8]: 79 | Population Apoptotic (%) [9]: 60% | Population Fragmented Nuclei (%) [9]: 35% | Population Healthy Nuclei (%) [9]: 53% | Population Hoechst High Intensity Objects (%) [9]: 30% | Population Mitochondria Different-Phenotype (%) [9]: 0% | Population Mitotic Cells (%) [9]: 40% | Population Normal (%) [9]: 69% | Population Pyknosed Nuclei (%) [9]: 10% | Population Tubulin-Different-Phenotype (%) [9]: 43% | Total Cell Count [9]: 136 | Population Apoptotic (%) [10]: 33% | Population Fragmented Nuclei (%) [10]: 39% | Population Healthy Nuclei (%) [10]: 57% | Population Hoechst High Intensity Objects (%) [10]: 13% | Population Membrane Permeable-Phenotype (%) [10]: 7% | Population Mitochondria Different-Phenotype (%) [10]: 1% | Population Mitotic Cells (%) [10]: 66% | Population Normal (%) [10]: 86% | Population Pyknosed Nuclei (%) [10]: 2% | Population Tubulin-Different-Phenotype (%) [10]: 64% | Total Cell Count [10]: 153 | Population Apoptotic (%) [11]: 50% | Population Fragmented Nuclei (%) [11]: 22% | Population Healthy Nuclei (%) [11]: 23% | Population Hoechst High Intensity Objects (%) [11]: 38% | Population Membrane Permeable-Phenotype (%) [11]: 51% | Population Mitochondria Different-Phenotype (%) [11]: 21% | Population Mitotic Cells (%) [11]: 50% | Population Normal (%) [11]: 61% | Population Pyknosed Nuclei (%) [11]: 53% | Population Tubulin-Different-Phenotype (%) [11]: 51% | Total Cell Count [11]: 230 | Population Apoptotic (%) [12]: 34% | Population Fragmented Nuclei (%) [12]: 15% | Population Healthy Nuclei (%) [12]: 34% | Population Hoechst High Intensity Objects (%) [12]: 44% | Population Membrane Permeable-Phenotype (%) [12]: 31% | Population Mitochondria Different-Phenotype (%) [12]: 40% | Population Mitotic Cells (%) [12]: 65% | Population Normal (%) [12]: 55% | Population Pyknosed Nuclei (%) [12]: 50% | Population Tubulin-Different-Phenotype (%) [12]: 72% | Total Cell Count [12]: 247

Reference: ChEMBL document CHEMBL4689842, “EUbOPEN Chemogenomics Library wave 1” (2021)
